Bioassay records as filed in PubChem BioAssay.
An excerpt weighted towards active compounds, which were near 1.7% of everything screened.
GASC-1 inh = human JMJD2C demethylase inhibition | Q9H3R0 | GST-JMJD2C(1-420) H3K9me3 demethylation, DELFIA europium | inhibition, % at 2.35 µM | 0.069% of 330,000 active | AID 2099;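 active = more than half of a compound's replicate wells show inhibition beyond 50%, single wells judged on their own value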;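 note: signal counts dimethyl H3K9 product captured on neutravidin plate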
T cell HTS = T cell immune modulators affecting CD8 T cell-vesicle binding | response (vesicle binding), % at 7 µM | 0.068% of 330,000 active | 2C CD8+ T cell-vesicle binding, flow cytometry; stronger effect = lower value;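 active = response, share of CD8 T cells binding vesicles, and their 90th percentile fluorescence all below set limits, cut at about 80% in these data, passing the limit was not always enough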;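 note: values below 100% mean blocked vesicle binding to the CD8+ T cells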
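Read-out – percent CD8+ FL2 mean versus row control · System – murine 2C transgenic CD8+ T lymphocytes · Times – 1.5 h cell–vesicle binding at 37 °C, then 20 min icy labelling · Control set – naked vesicles low, QL9 vesicles with vehicle high · Detection – cytometric PE anti-B7-1 and Alexa647 anti-CD8 signals after 1% paraformaldehyde fixation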
PP5 inh = inhibitors of human protein phosphatase 5 (PP5); purified PP5c, OMFP substrate fluorescence; inhibition, % at 6.7 µM; 0.18% of 320,000 active; AID 1987;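 active = inhibition above the campaign's mean inhibition across all tested compounds plus 3 SD, cut at about 9.5% in these data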
PP1 counter = counter-screen for PP5 inhibitors: inhibitors of human PP1-alpha | purified PP1alpha, OMFP fluorescence | inhibition, % at 6.7 µM | 0.9% of 320,000 active | AID 2235;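 active = inhibition above the mean inhibition of all tested compounds plus 3 SD, computed separately for each screening campaign, cut at about 15% in these data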
Target sequence (P62136 whole entry, looked up): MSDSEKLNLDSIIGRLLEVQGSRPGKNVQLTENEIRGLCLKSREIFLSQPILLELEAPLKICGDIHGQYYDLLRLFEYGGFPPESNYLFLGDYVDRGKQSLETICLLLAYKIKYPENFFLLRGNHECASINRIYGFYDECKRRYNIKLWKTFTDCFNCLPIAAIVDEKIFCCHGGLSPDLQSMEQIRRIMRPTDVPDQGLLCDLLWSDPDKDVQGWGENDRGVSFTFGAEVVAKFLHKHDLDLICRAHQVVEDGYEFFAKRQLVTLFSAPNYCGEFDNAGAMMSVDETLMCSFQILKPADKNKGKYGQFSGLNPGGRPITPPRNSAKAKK
HTR2A ag = agonists of mouse serotonin 5-HT2A receptor (HTR2A); 0.66% of 360,000 active; P35363; CHO-K1 mHTR2A beta-arrestin complementation, luminescence; percent of 30 µM serotonin response; activation, % at 7.6 µM;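 active = activation above a run cutoff, the mean activation of all tested compounds plus 3 SD, cut at about 14% in these data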
MOR ag counter = OPRM1 agonism in mouse HTR2A counterscreen | shares compounds with HTR2A ag | U2OS OPRM1 beta-arrestin PathHunter, luminescence; DMSO 0%, DAMGO 9.3 µM 100% | activation, % at 9.3 µM | 5.3% of 2,300 active;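 active = mean activation above the mean of DMSO-only wells plus 3 SD, cut at about 0.5% in these data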
HTR2A ag conf = mouse HTR2A agonism confirmed | shares compounds with HTR2A ag | CHO-K1 PathHunter beta-arrestin recruitment, luminescence; DMSO 0%, 30 µM serotonin 100% | activation, % at 7.6 µM | 19% of 2,300 active | AID 624381;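 active = mean activation across triplicates above the hit threshold derived in the original primary screen, cut at about 15% in these data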
A number is an active result; – = inactive; · = no result shown.

SMILES | GASC-1 inh | T cell HTS | PP5 inh | PP1 counter | HTR2A ag | MOR ag counter | HTR2A ag conf
CC(=O)Nc1ccc(NC(=O)CNC(=O)c2sc3ccccc3c2Cl)cc1 | – | – | – | – | – | · | ·
CN(C)S(=O)(=O)c1cc(NC(=O)CN2CCN(c3ccccc3)CC2)ccc1Cl | – | – | – | – | 18 | – | 45
CC(C)(C)OC(=O)CNC(=O)c1[nH]cnc1C(=O)NCC(=O)OCc1ccccc1 | – | – | – | – | 14.7 | – | –
Cc1ccc(S(=O)(=O)NC(=O)Nc2cccc(S(=O)(=O)N(C)C)c2)cc1 | – | – | · | · | 17 | – | –
Cc1ccc(C(=O)CSc2cnc3ccccc3n2)cc1C | – | – | – | – | – | · | ·
Cn1c(=O)[nH]c(=O)c2c1nc(N1CCCC1)n2CCO | – | – | – | – | 22 | – | –
O=C(COC(=O)c1ccco1)Nc1ccc(N2CCOCC2)cc1 | · | · | · | · | 17 | – | –
Cn1c(NC(=O)C[n+]2cc(-c3ccc(F)cc3)n3c2CCC3)cc(=O)n(C)c1=O | – | – | – | – | 14.6 | – | –
COc1ccc(Br)cc1/C=N/n1nnnc1N | – | – | – | – | – | · | ·
Nc1nc(N)nc(-c2cccc(Cl)c2Cl)n1 | · | – | – | – | – | · | ·
COc1ccc(-c2noc(CN(C(=O)c3ccc4c(c3)OCO4)C(C)C)n2)cc1OC | – | – | – | – | 16 | – | –
COc1ccc(NC(=O)CSc2nc3ccccc3c(=O)n2CCCN2CCC(C)CC2)c(OC)c1 | – | – | – | – | 60.9 | – | 17.9
CCCc1nc2ccccc2n1CCc1ccccc1 | – | – | – | – | – | · | ·
Cc1ccc(NC(=O)Nn2cnnc2)cc1 | – | – | · | · | 16 | – | –
CCNC(=S)Nc1cccc(S(=O)(=O)NC2=NCCC2)c1 | – | – | – | – | – | · | ·
O=C(CSc1nc(-c2ccccc2F)nc2nc[nH]c12)Nc1c(Cl)cc(Cl)cc1Cl | – | – | – | – | · | · | ·
O=c1[nH]cc(N=Cc2cc([N+](=O)[O-])ccc2O)c(=O)[nH]1 | – | – | – | – | · | · | ·
CCN1C(=O)[C@H]2[C@H]3CN=C(SCc4ccc(C(=O)OC)cc4)N3[C@@](C)(C(=O)OC)[C@H]2C1=O | · | · | · | · | – | · | ·
O=C(c1ccc(Br)o1)N1CCN(Cc2ccc3c(c2)OCO3)CC1 | – | – | – | – | 17 | 0.8 | 20
COc1cccc(CNC(=O)CN2C(=O)COc3ccc(S(=O)(=O)N4CCOCC4)cc32)c1 | – | – | – | – | – | · | ·
C=CCOc1ccc(/C=N/N2C(=O)C(CC(=O)Nc3ccc(F)cc3F)SC2=NC)cc1 (configuration not stated) | – | – | – | – | – | · | ·
CCn1cc(C(=O)NCC(C)C)c(=O)c2cc(F)c(N3CCN(C(=O)c4ccco4)CC3)cc21 | – | – | – | – | – | · | ·
CC1CCN(CCCn2c(SCC(=O)Nc3ccccc3Cl)nc3ccccc3c2=O)CC1 | – | – | – | – | 42.8 | – | 23.8
O=C(OCC(=O)N1N=C(c2ccc(Cl)cc2)CC1c1ccco1)c1ccco1 (configuration not stated) | – | – | – | – | – | · | ·
CCC(=O)NC(c1ccc(Cl)cc1Cl)c1ccc2cccnc2c1O (configuration not stated) | – | – | – | – | – | · | ·
SMILES | GASC-1 inh | T cell HTS | PP5 inh | PP1 counter | HTR2A ag | MOR ag counter | HTR2A ag conf
O=c1ccc(=O)n(CCc2ccccn2)[nH]1 | · | · | · | · | – | · | ·
CCOC(=O)C1=C(CS(=O)(=O)c2ccccc2)NC(=O)NC1c1ccccc1OCC (configuration not stated) | – | – | – | – | 17.2 | – | –
COc1ccc2oc(C(=O)OCC(=O)NCc3ccco3)c(C)c2c1 | – | – | – | – | – | · | ·
Cc1cc(N/N=C/c2cccc([N+](=O)[O-])c2)nc(-n2nc(C)cc2C)n1 | – | – | – | – | – | · | ·
CCN(CC)C(=O)c1ncn2c1c(=O)[nH]c1ccccc12 | · | · | · | · | – | · | ·
Cc1cc(C)c2c(N)c(C(=O)N/N=C/c3ccccc3)sc2n1 | – | – | – | – | – | · | ·
Cc1cccc(/C(N)=N/OC(=O)c2ccncc2)c1 | – | – | · | · | 25 | 0.6 | –
CC1(C(=O)N2Cc3ccccc3C2)CCN1C(=O)C1(c2ccc(Cl)cc2)CC1 (configuration not stated) | · | · | · | · | – | · | ·
Nc1nc(N)c(N=O)c(OCC2CCCCC2)n1 | – | – | – | – | – | · | ·
O=C(Nc1cnc2ccccn2c1=O)c1ccc(F)cc1 | – | – | – | – | 17 | – | –
CCOC(=O)C(=CNc1ccccc1C)C(=O)OCC | – | – | – | – | – | · | ·
CCOC(=O)C(=CNc1ncccc1C)C(=O)OCC | – | – | – | – | 23 | – | –
CCn1c(=O)c(-c2cc(=O)[nH][nH]2)c(O)c2ccccc21 | – | – | – | – | – | · | ·
Cc1ccc(C(=O)c2cc([N+](=O)[O-])ccc2N2CCOCC2)c(C)c1 | – | – | – | – | 15 | – | –
CCOc1ccc(C(=O)NCC(=O)NNC(=O)C2COc3ccccc3O2)cc1OCC (configuration not stated) | – | – | – | – | 19 | – | –
O=C(Cn1ncc2c([nH]c3ccccc32)c1=O)Nc1ccc(CN2CCCCC2)cc1 | – | – | – | – | – | · | ·
O=C(O)c1cccc2c1Cc1cc([N+](=O)[O-])ccc1-2 | · | · | · | · | 15.4 | – | –
Cc1onc(-c2ccccc2Cl)c1C(=O)N1C=CC(C(F)(F)F)=NCC1 | – | – | – | – | – | · | ·
COc1ccc2nc(SCC(=O)Nc3ccccc3)[nH]c2c1 | – | – | – | – | 19 | – | –
Cc1ccc(NC(=O)CN2CCN(c3ccccn3)CC2)cc1S(=O)(=O)N(C)C | – | – | – | – | 51 | – | 118
O=[N+]([O-])c1cccc(S(=O)(=O)NCCc2cn3ccccc3n2)c1 | – | – | – | – | 15.1 | – | –
